In ChEMBL document CHEMBL1152588, “New potent P-glycoprotein modulators with the cucurbitane scaffold and their synergistic interaction with doxorubicin on resistant cancer cells” (Bioorg Med Chem, 2009):

Key:
[1] = molecular target: T1, ATP-dependent translocase ABCB1 (Homo sapiens, UniProt P08183); assay: Reversal of human MDR1-mediated multidrug resistance in mouse L5178Y cells expressing MDR1 assessed as side scatter count measured by cell size ratio at 2 uM after 10 mins by flow cytometry; type: cell-based
How it was run: (§1)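 Parental and MDR1-transfected L5178 cells at 2×10^6/mL in serum-free McCoy's 5A. Compound (0.5–20 µM; verapamil 22 µM as positive control) added 10 min at room temperature, then rhodamine 123 20 min at 37 °C. Cells washed twice, resuspended in PBS, flow cytometry on 10,000 cells (FSC, SSC, mean FL-1). FAR = (MDR treated/MDR control)/(parental treated/parental control); single representative experiment.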

[2] = molecular target: T1, ATP-dependent translocase ABCB1; assay: Reversal of human MDR1-mediated multidrug resistance in mouse L5178Y cells expressing MDR1 assessed as mean fluorescence intensity of rhodamine-123 uptake at 20 uM after 10 mins by flow cytometry; type: cell-based; how it was run: as §1
L5178Y [3] = assay: Reversal of human MDR1-mediated multidrug resistance in mouse L5178Y cells expressing MDR1 assessed as mean fluorescence intensity of rhodamine-123 uptake after 10 mins by flow cytometry; type: functional; how it was run: as §1
[4] = molecular target: T1, ATP-dependent translocase ABCB1; assay: Reversal of human MDR1-mediated multidrug resistance in mouse L5178Y cells expressing MDR1 assessed as mean fluorescence intensity of rhodamine-123 uptake at 2 uM after 10 mins by flow cytometry; type: cell-based; how it was run: as §1
[5] = molecular target: T1, ATP-dependent translocase ABCB1; assay: Reversal of human MDR1-mediated multidrug resistance in mouse L5178Y cells expressing MDR1 assessed as forward scatter count measured by cell size ratio at 2 uM after 10 mins by flow cytometry; type: cell-based; how it was run: as §1
[6] = molecular target: T1, ATP-dependent translocase ABCB1; assay: Reversal of human MDR1-mediated multidrug resistance in mouse L5178Y cells expressing MDR1 assessed as forward scatter count measured by cell size ratio at 20 uM after 10 mins by flow cytometry; type: cell-based; how it was run: as §1
[7] = molecular target: T1, ATP-dependent translocase ABCB1; assay: Reversal of human MDR1-mediated multidrug resistance in mouse L5178Y cells expressing MDR1 assessed as fluorescence activity ratio at 20 uM after 10 mins by rhodamine-123 exclusion test; type: cell-based; how it was run: as §1
L5178Y [8] = assay: Antiproliferative activity against multidrug resistance mouse L5178Y cells expressing human MDR1 after 72 hrs by MTT assay; type: functional; settings: read-out: ID50 (the source's name)
How it was run: (§2)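 L5178 mouse T-cell lymphoma cells, parental or transfected with human MDR1 via pHa MDR1/A retrovirus. Transfected cells were kept under 60 ng/mL colchicine. Cells grew in McCoy's 5A with 10% heat-inactivated horse serum at 37 °C, 5% CO2. 1×10^4 cells/well with rising compound concentrations, 72 h at 37 °C. MTT 4 h, SDS 10% overnight, OD 550 nm (ref 630 nm). % inhibition vs cell/medium controls; ID50 mean ± SD of three experiments.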

[9] = molecular target: T1, ATP-dependent translocase ABCB1; assay: Reversal of human MDR1-mediated multidrug resistance in mouse L5178Y cells expressing MDR1 assessed as fluorescence activity ratio at 2 uM after 10 mins by rhodamine-123 exclusion test; type: cell-based; how it was run: as §1
[10] = Octanol-water partition coefficient, log D of the compound; type: physicochemical
[11] = molecular target: T1, ATP-dependent translocase ABCB1; assay: Reversal of human MDR1-mediated multidrug resistance in mouse L5178Y cells expressing MDR1 assessed as side scatter count measured by cell size ratio at 20 uM after 10 mins by flow cytometry; type: cell-based; how it was run: as §1
L5178Y [12] = assay: Antiproliferative activity against mouse L5178Y cells after 72 hrs by MTT assay; type: functional; settings: read-out: ID50 (the source's name); how it was run: as §2
L5178Y [13] = assay: Reversal of multidrug resistance in mouse L5178Y cells assessed as mean fluorescence intensity of rhodamine-123 uptake after 10 mins by flow cytometry; type: functional; how it was run: as §1
L5178Y [14] = assay: Potentiation of doxorubicin-induced anticancer activity against mouse L5178Y cells expressing MDR1 assessed as fractional inhibitory concentration after 72 hrs by checkerboard microplate assay; type: functional
How it was run: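 Checkerboard combination on MDR1-transfected L5178 lymphoma cells: doxorubicin diluted along one plate axis, resistance modifier along the other; 5×10^4 cells/well; 72 h at 37 °C in CO2 incubator; growth read by MTT staining. FIC = ID50 in combination/ID50 alone for each agent; summed FIX <0.5 synergism, 0.51–1 additive, 1–2 indifferent, >2 antagonism.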

[15] = molecular target: T1, ATP-dependent translocase ABCB1; assay: Reversal of human MDR1-mediated multidrug resistance in mouse L5178Y cells expressing MDR1 assessed as mean fluorescence intensity of rhodamine-123 uptake at 1 uM after 10 mins by flow cytometry; type: cell-based; how it was run: as §1
[16] = molecular target: T1, ATP-dependent translocase ABCB1; assay: Reversal of human MDR1-mediated multidrug resistance in mouse L5178Y cells expressing MDR1 assessed as fluorescence activity ratio at 0.5 uM after 10 mins by rhodamine-123 exclusion test; type: cell-based; how it was run: as §1
[17] = molecular target: T1, ATP-dependent translocase ABCB1; assay: Reversal of human MDR1-mediated multidrug resistance in mouse L5178Y cells expressing MDR1 assessed as fluorescence activity ratio at 1 uM after 10 mins by rhodamine-123 exclusion test; type: cell-based; how it was run: as §1
[18] = molecular target: T1, ATP-dependent translocase ABCB1; assay: Reversal of human MDR1-mediated multidrug resistance in mouse L5178Y cells expressing MDR1 assessed as forward scatter count measured by cell size ratio at 0.5 uM after 10 mins by flow cytometry; type: cell-based; how it was run: as §1
[19] = molecular target: T1, ATP-dependent translocase ABCB1; assay: Reversal of human MDR1-mediated multidrug resistance in mouse L5178Y cells expressing MDR1 assessed as mean fluorescence intensity of rhodamine-123 uptake at 0.5 uM after 10 mins by flow cytometry; type: cell-based; how it was run: as §1
[20] = molecular target: T1, ATP-dependent translocase ABCB1; assay: Reversal of human MDR1-mediated multidrug resistance in mouse L5178Y cells expressing MDR1 assessed as side scatter count measured by cell size ratio at 1 uM after 10 mins by flow cytometry; type: cell-based; how it was run: as §1
[21] = molecular target: T1, ATP-dependent translocase ABCB1; assay: Reversal of human MDR1-mediated multidrug resistance in mouse L5178Y cells expressing MDR1 assessed as side scatter count measured by cell size ratio at 0.5 uM after 10 mins by flow cytometry; type: cell-based; how it was run: as §1
[22] = molecular target: T1, ATP-dependent translocase ABCB1; assay: Reversal of human MDR1-mediated multidrug resistance in mouse L5178Y cells expressing MDR1 assessed as forward scatter count measured by cell size ratio at 1 uM after 10 mins by flow cytometry; type: cell-based; how it was run: as §1
L5178Y [23] = assay: Reversal of human MDR1-mediated multidrug resistance in mouse L5178Y cells expressing MDR1 fluorescence activity ratio of rhodamine-123 uptake after 10 mins by flow cytometry

T1 sequence (P08183 whole entry): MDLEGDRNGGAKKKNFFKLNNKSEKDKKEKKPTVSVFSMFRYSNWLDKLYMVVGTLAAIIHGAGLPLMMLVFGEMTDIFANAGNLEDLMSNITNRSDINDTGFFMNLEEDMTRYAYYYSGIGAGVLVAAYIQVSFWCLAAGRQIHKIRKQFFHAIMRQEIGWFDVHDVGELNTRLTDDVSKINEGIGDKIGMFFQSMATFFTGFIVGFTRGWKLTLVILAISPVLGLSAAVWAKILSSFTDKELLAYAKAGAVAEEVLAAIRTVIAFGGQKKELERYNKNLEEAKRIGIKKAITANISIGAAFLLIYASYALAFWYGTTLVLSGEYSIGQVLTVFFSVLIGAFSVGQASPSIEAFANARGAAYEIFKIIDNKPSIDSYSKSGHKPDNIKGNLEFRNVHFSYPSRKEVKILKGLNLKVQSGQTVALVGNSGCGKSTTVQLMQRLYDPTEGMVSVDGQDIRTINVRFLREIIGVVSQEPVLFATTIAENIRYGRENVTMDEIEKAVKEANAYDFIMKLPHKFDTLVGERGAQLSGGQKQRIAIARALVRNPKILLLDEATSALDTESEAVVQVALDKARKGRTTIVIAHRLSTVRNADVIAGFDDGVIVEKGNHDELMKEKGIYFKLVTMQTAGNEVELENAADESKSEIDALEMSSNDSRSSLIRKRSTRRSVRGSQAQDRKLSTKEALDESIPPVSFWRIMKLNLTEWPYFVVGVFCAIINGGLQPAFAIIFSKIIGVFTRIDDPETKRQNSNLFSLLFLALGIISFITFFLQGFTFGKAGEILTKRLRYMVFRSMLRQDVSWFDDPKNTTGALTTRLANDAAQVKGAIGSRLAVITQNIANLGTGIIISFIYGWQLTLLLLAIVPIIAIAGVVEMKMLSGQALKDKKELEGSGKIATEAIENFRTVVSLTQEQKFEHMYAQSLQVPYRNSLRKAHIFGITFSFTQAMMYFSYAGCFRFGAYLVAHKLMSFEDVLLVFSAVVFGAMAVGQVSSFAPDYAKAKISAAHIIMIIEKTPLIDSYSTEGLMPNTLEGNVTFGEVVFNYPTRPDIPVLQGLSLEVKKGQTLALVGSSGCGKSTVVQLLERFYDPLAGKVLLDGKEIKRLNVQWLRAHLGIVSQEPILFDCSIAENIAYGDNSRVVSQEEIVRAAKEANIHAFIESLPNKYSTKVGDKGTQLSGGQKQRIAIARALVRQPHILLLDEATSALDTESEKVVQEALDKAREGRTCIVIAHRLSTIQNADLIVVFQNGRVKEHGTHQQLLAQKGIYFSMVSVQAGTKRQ

Activity [1]	Activity [2]	Activity [4]	Activity [5]	Activity [6]	Activity [7]	Activity [9]	logD [10]	Activity [11]	Structure (SMILES)	Activity (L5178Y [3])	IC50 (L5178Y [8]) [µM]	IC50 (L5178Y [12]) [µM]	Activity (L5178Y [13])	fractional inhibitory concentration index (FICI) (L5178Y [14])	other results
261.2	579.8	13.95	441.8	447.4	44.3	1.07	5.2	257.6	C[C@H](C/C=C/C(C)(C)O)[C@H]1CC[C@@]2(C)[C@@H]3[C@@H](O)C=C4[C@@H](CC[C@H](O)[C@]4(C)CO)[C@]3(C)CC[C@]12C [BALSAMINAGENIN A]	10.6	25.9	19.5	959.5	–	–
261.1	1365.1	78.4	428.7	454.4	104.2	5.98	5.8	238.6	COC(C)(C)/C=C/C[C@@H](C)[C@H]1CC[C@@]2(C)[C@@H]3[C@@H](O)C=C4[C@@H](CC[C@H](O)[C@]4(C)CO)[C@]3(C)CC[C@]12C [BALSAMINAGENIN B]	10.6	16.8	15.4	959.5	0.18	–
253.8	1171.1	19	429.6	441.6	89.4	1.45	5.3	249.7	COC(C)(C)/C=C/C[C@@H](C)[C@H]1CC[C@@]2(C)[C@@H]3[C@@H](O[C@H]4O[C@@H](CO)[C@H](O)[C@H](O)[C@@H]4O)C=C4[C@@H](CC[C@H](O)C4(C)C)[C@]3(C)CC[C@]12C [BALSAMINOSIDE A]	10.6	20.8	8.3	959.5	0.37	–
215.4	399.5	365.7	468.8	551.8	46	42.1	7.3	206.8	CO[C@H]1C=C2[C@@H](CC[C@H](O)C2(C)C)[C@]2(C)CC[C@]3(C)[C@@H]([C@H](C)C[C@@H](O)C=C(C)C)CC[C@@]3(C)[C@H]12 [KARAVELAGENIN C]	9.5	16.8	6.3	1034.3	0.28	Activity [15]: 130; Activity [16]: 1.5; Activity [17]: 15; Activity [18]: 456.4; Activity [19]: 12.7; Activity [20]: 217.8; Activity [21]: 215.3; Activity [22]: 460.7
254.9	612.7	671.2	470.2	518.1	34.2	35.2	8	222.4	CO[C@H]1C=C2[C@@H](CC[C@H](O)C2(C)C)[C@]2(C)CC[C@]3(C)[C@@H]([C@H](C)C[C@H](C=C(C)C)OC(C)=O)CC[C@@]3(C)[C@H]12 [KARAVOATE A]	–	34.8	26	–	0.44	–
247	671.2	102.1	454.9	462.9	37.5	5.7	8.6	249.3	CO[C@H]1C=C2[C@@H](CC[C@H](OC(C)=O)C2(C)C)[C@]2(C)CC[C@]3(C)[C@@H]([C@H](C)C[C@H](C=C(C)C)OC(C)=O)CC[C@@]3(C)[C@H]12 [KARAVOATE B]	–	60.2	48.8	–	–	–
249.9	726.8	30.3	466.3	481.3	40.6	1.7	8.3	242.5	CCC(=O)O[C@@H](C=C(C)C)C[C@@H](C)[C@H]1CC[C@@]2(C)[C@@H]3[C@@H](OC)C=C4[C@@H](CC[C@H](O)C4(C)C)[C@]3(C)CC[C@]12C [KARAVOATE C]	–	43.5	41.4	–	–	–
237.9	42.3	16.2	454	463.1	2.4	0.9	8.9	230.8	CCC(=O)O[C@H]1CC[C@@H]2C(=C[C@H](OC)[C@@H]3[C@@]2(C)CC[C@]2(C)[C@@H]([C@H](C)C[C@H](C=C(C)C)OC(=O)CC)CC[C@@]32C)C1(C)C [KARAVOATE D]	–	> 133	> 133	–	–	–
235.9	388.7	18	448.7	461.9	21.7	1	8.7	236.3	CCCC(=O)O[C@@H](C=C(C)C)C[C@@H](C)[C@H]1CC[C@@]2(C)[C@@H]3[C@@H](OC)C=C4[C@@H](CC[C@H](O)C4(C)C)[C@]3(C)CC[C@]12C [KARAVOATE E]	–	73.8	51	–	–	–
–	–	–	–	–	–	–	–	–	COc1ccc(CCN(C)CCCC(C#N)(c2ccc(OC)c(OC)c2)C(C)C)cc1OC (stereo unspecified) [VERAPAMIL]	97.1	–	–	–	–	FAR (L5178Y [23]): 7.4
